Experimental data published in ChEMBL document CHEMBL4052595, “Application of Residual Dipolar Couplings and Selective Quantitative NOE to Establish the Structures of Tetranortriterpenoids from Xylocarpus rumphii” (J Nat Prod, 2017).
Calls of active or inactive are those of the source.

What was measured:
Format in all cases: functional, cell-based
NCI-H460 = experiment: Growth inhibition of human NCI-H460 cells at 10^-5 M incubated for 48 hrs by sulforhodamine B assay
Method in brief: (§1)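 Run in the NCI59 one-dose cell-line screen, with each compound tested at a single concentration of 1 × 10−5 M.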

CAKI-1 = experiment: Growth inhibition of human Caki1 cells at 10^-5 M incubated for 48 hrs by sulforhodamine B assay; method in brief: as §1
SNB-19 = experiment: Growth inhibition of human SNB19 cells at 10^-5 M incubated for 48 hrs by sulforhodamine B assay; method in brief: as §1
M14 = experiment: Growth inhibition of human M14 cells at 10^-5 M incubated for 48 hrs by sulforhodamine B assay; method in brief: as §1
COLO 205 = experiment: Growth inhibition of human COLO205 cells at 10^-5 M incubated for 48 hrs by sulforhodamine B assay; method in brief: as §1
MDA-MB-231 = experiment: Growth inhibition of human MDA-MB-231 cells at 10^-5 M incubated for 48 hrs by sulforhodamine B assay; method in brief: as §1
A549 = experiment: Growth inhibition of human A549/ATCC cells at 10^-5 M incubated for 48 hrs by sulforhodamine B assay; method in brief: as §1
MDA-MB-435 = experiment: Growth inhibition of human MDA-MB-435 cells at 10^-5 M incubated for 48 hrs by sulforhodamine B assay; method in brief: as §1
U-251 = experiment: Growth inhibition of human U251 cells at 10^-5 M incubated for 48 hrs by sulforhodamine B assay
Method in brief: (§2)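 Tested at a single concentration of 1 × 10−5 M as part of the NCI59 cell-line one-dose screen.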

LOX IMVI = experiment: Growth inhibition of human LOXIMVI cells at 10^-5 M incubated for 48 hrs by sulforhodamine B assay; method in brief: as §1
RXF 393 = experiment: Growth inhibition of human RXF393 cells at 10^-5 M incubated for 48 hrs by sulforhodamine B assay; method in brief: as §1
CCRF-CEM = experiment: Growth inhibition of human CCRF-CEM cells at 10^-5 M incubated for 48 hrs by sulforhodamine B assay; method in brief: as §1
DU-145 = experiment: Growth inhibition of human DU145 cells at 10^-5 M incubated for 48 hrs by sulforhodamine B assay; method in brief: as §1
SN12C = experiment: Growth inhibition of human SN12C cells at 10^-5 M incubated for 48 hrs by sulforhodamine B assay; method in brief: as §1
HCC 2998 = experiment: Growth inhibition of human HCC2998 cells at 10^-5 M incubated for 48 hrs by sulforhodamine B assay; method in brief: as §1
UO-31 = experiment: Growth inhibition of human UO31 cells at 10^-5 M incubated for 48 hrs by sulforhodamine B assay; method in brief: as §2
UACC-257 = experiment: Growth inhibition of human UACC257 cells at 10^-5 M incubated for 48 hrs by sulforhodamine B assay; method in brief: as §2
SK-MEL-5 = experiment: Growth inhibition of human SK-MEL-5 cells at 10^-5 M incubated for 48 hrs by sulforhodamine B assay; method in brief: as §1
SK-OV-3 = experiment: Growth inhibition of human SKOV3 cells at 10^-5 M incubated for 48 hrs by sulforhodamine B assay; method in brief: as §1
MOLT-4 = experiment: Growth inhibition of human MOLT4 cells at 10^-5 M incubated for 48 hrs by sulforhodamine B assay; method in brief: as §1
MCF7 = experiment: Growth inhibition of human MCF7 cells at 10^-5 M incubated for 48 hrs by sulforhodamine B assay; method in brief: as §1
HCT-116 = experiment: Growth inhibition of human HCT116 cells at 10^-5 M incubated for 48 hrs by sulforhodamine B assay; method in brief: as §1
OVCAR-3 = experiment: Growth inhibition of human OVCAR3 cells at 10^-5 M incubated for 48 hrs by sulforhodamine B assay; method in brief: as §1
OVCAR-5 = experiment: Growth inhibition of human OVCAR5 cells at 10^-5 M incubated for 48 hrs by sulforhodamine B assay; method in brief: as §1
SF-268 = experiment: Growth inhibition of human SF268 cells at 10^-5 M incubated for 48 hrs by sulforhodamine B assay; method in brief: as §1
HOP-92 = experiment: Growth inhibition of human HOP92 cells at 10^-5 M incubated for 48 hrs by sulforhodamine B assay; method in brief: as §1
NCI-H522 = experiment: Growth inhibition of human NCI-H522 cells at 10^-5 M incubated for 48 hrs by sulforhodamine B assay; method in brief: as §1
SK-MEL-2 = experiment: Growth inhibition of human SK-MEL-2 cells at 10^-5 M incubated for 48 hrs by sulforhodamine B assay; method in brief: as §1
NCI/ADR-RES = experiment: Growth inhibition of human NCI/ADR-RES cells at 10^-5 M incubated for 48 hrs by sulforhodamine B assay; method in brief: as §1
EKVX = experiment: Growth inhibition of human EKVX cells at 10^-5 M incubated for 48 hrs by sulforhodamine B assay; method in brief: as §1
ACHN = experiment: Growth inhibition of human ACHN cells at 10^-5 M incubated for 48 hrs by sulforhodamine B assay; method in brief: as §1
UACC-62 = experiment: Growth inhibition of human UACC62 cells at 10^-5 M incubated for 48 hrs by sulforhodamine B assay; method in brief: as §2
SF-295 = experiment: Growth inhibition of human SF295 cells at 10^-5 M incubated for 48 hrs by sulforhodamine B assay; method in brief: as §1
T47D = experiment: Growth inhibition of human T47D cells at 10^-5 M incubated for 48 hrs by sulforhodamine B assay; method in brief: as §2
SF-539 = experiment: Growth inhibition of human SF539 cells at 10^-5 M incubated for 48 hrs by sulforhodamine B assay; method in brief: as §1
SNB-75 = experiment: Growth inhibition of human SNB75 cells at 10^-5 M incubated for 48 hrs by sulforhodamine B assay; method in brief: as §1
SW-620 = experiment: Growth inhibition of human SW620 cells at 10^-5 M incubated for 48 hrs by sulforhodamine B assay; method in brief: as §2
HT-29 = experiment: Growth inhibition of human HT-29 cells at 10^-5 M incubated for 48 hrs by sulforhodamine B assay; method in brief: as §1
SR = experiment: Growth inhibition of human SR cells at 10^-5 M incubated for 48 hrs by sulforhodamine B assay; method in brief: as §1
IGROV-1 = experiment: Growth inhibition of human IGROV1 cells at 10^-5 M incubated for 48 hrs by sulforhodamine B assay; method in brief: as §1
NCI-H226 = experiment: Growth inhibition of human NCI-H226 cells at 10^-5 M incubated for 48 hrs by sulforhodamine B assay; method in brief: as §1
HL-60(TB) = experiment: Growth inhibition of human HL-60(TB) cells at 10^-5 M incubated for 48 hrs by sulforhodamine B assay
Method in brief: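 Run in the NCI59 cell-line one-dose screen, with each compound tested at a single concentration of 1 × 10−5 M.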

KM12 = experiment: Growth inhibition of human KM12 cells at 10^-5 M incubated for 48 hrs by sulforhodamine B assay; method in brief: as §1
OVCAR-4 = experiment: Growth inhibition of human OVCAR4 cells at 10^-5 M incubated for 48 hrs by sulforhodamine B assay; method in brief: as §1
HCT-15 = experiment: Growth inhibition of human HCT15 cells at 10^-5 M incubated for 48 hrs by sulforhodamine B assay; method in brief: as §1
K562 = experiment: Growth inhibition of human K562 cells at 10^-5 M incubated for 48 hrs by sulforhodamine B assay; method in brief: as §1
NCI-H23 = experiment: Growth inhibition of human NCI-H23 cells at 10^-5 M incubated for 48 hrs by sulforhodamine B assay; method in brief: as §1
BT-549 = experiment: Growth inhibition of human BT549 cells at 10^-5 M incubated for 48 hrs by sulforhodamine B assay; method in brief: as §1
HOP-62 = experiment: Growth inhibition of human HOP62 cells at 10^-5 M incubated for 48 hrs by sulforhodamine B assay; method in brief: as §1
OVCAR-8 = experiment: Growth inhibition of human OVCAR8 cells at 10^-5 M incubated for 48 hrs by sulforhodamine B assay; method in brief: as §1
RPMI-8226 = experiment: Growth inhibition of human RPMI8226 cells at 10^-5 M incubated for 48 hrs by sulforhodamine B assay; method in brief: as §1
786-0 = experiment: Growth inhibition of human 786-0 cells at 10^-5 M incubated for 48 hrs by sulforhodamine B assay; method in brief: as §1
Hs-578T = experiment: Growth inhibition of human Hs 578T cells at 10^-5 M incubated for 48 hrs by sulforhodamine B assay; method in brief: as §1
A498 = experiment: Growth inhibition of human A498 cells at 10^-5 M incubated for 48 hrs by sulforhodamine B assay; method in brief: as §1
NCI-H322M = experiment: Growth inhibition of human NCI-H322M cells at 10^-5 M incubated for 48 hrs by sulforhodamine B assay; method in brief: as §1
PC-3 = experiment: Growth inhibition of human PC3 cells at 10^-5 M incubated for 48 hrs by sulforhodamine B assay; method in brief: as §1
TK-10 = experiment: Growth inhibition of human TK10 cells at 10^-5 M incubated for 48 hrs by sulforhodamine B assay; method in brief: as §2
SK-MEL-28 = experiment: Growth inhibition of human SK-MEL-28 cells at 10^-5 M incubated for 48 hrs by sulforhodamine B assay; method in brief: as §1

Measured: growth inhibition (GI)

CC[C@H](C)C(=O)O[C@@H]1[C@H]2[C@@H](OC(=O)C(C)C)C(C)(C)[C@H](CC(=O)OC)[C@@]3(C)[C@H]4CC[C@]5(C)C(=CC(=O)O[C@H]5C5=CC(O)OC5=O)[C@@]14O[C@@]23O (stereo partly drawn)
inactive: all assays above
